In ChEMBL document CHEMBL4304756, “Second-Generation Tryptamine Derivatives Potently Sensitize Colistin Resistant Bacteria to Colistin” (ACS Med Chem Lett, 2019):
Active and inactive are the calls of the source. The calls are words filed in the database; no cut-off is given here.

How the values were obtained:
Acinetobacter baumannii [1] = experiment: Potentiation of colistin-induced antibacterial activity against Acinetobacter baumannii 17978 harbouring mcr-1 gene assessed as colistin MIC at 50 uM incubated for 16 hrs by broth microdilution method (reference value: 16 ug/ml); format: functional; conditions: Acinetobacter baumannii, 17978, 16 h
Klebsiella pneumoniae [2] = experiment: Potentiation of colistin-induced antibacterial activity against Klebsiella pneumoniae 2210291 harbouring mcr-1 gene assessed as colistin MIC at 50 uM incubated for 16 hrs by broth microdilution method (reference value: 16 ug/ml); format: functional; conditions: Klebsiella pneumoniae, 2210291, 16 h
Acinetobacter baumannii [3] = experiment: Potentiation of colistin-induced antibacterial activity against Acinetobacter baumannii 17978 harbouring mcr-1 gene assessed as reduction in colistin MIC at 15 uM incubated for 16 hrs by broth microdilution method; format: functional, organism-based
In short: (§1)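 For the dose-response, colistin MIC was measured against mcr-1 plasmid-bearing E. coli, K. pneumoniae and A. baumannii while the adjuvant concentration was lowered stepwise (30, 15 μM, down to 5 μM). The aim was to find where the MIC rose above the 2 μg/mL CLSI susceptibility breakpoint.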

Escherichia coli [4] = experiment: Potentiation of colistin-induced antibacterial activity against Escherichia coli YD626 harbouring mcr-1 gene assessed as reduction in colistin MIC at 15 uM incubated for 16 hrs by broth microdilution method; format: functional, organism-based; in short: as §1
Klebsiella pneumoniae [5] = experiment: Potentiation of colistin-induced antibacterial activity against Klebsiella pneumoniae 2210291 assessed as colistin MIC at 50 uM incubated for 16 hrs by broth microdilution method (reference value: 1 ug/ml); format: functional; conditions: Klebsiella pneumoniae, 2210291, 16 h
Acinetobacter baumannii [6] = experiment: Potentiation of colistin-induced antibacterial activity against Acinetobacter baumannii 17978 assessed as colistin MIC at 50 uM incubated for 16 hrs by broth microdilution method (reference value: 2 ug/ml); format: functional; conditions: Acinetobacter baumannii, 17978, 16 h
Escherichia coli [7] = experiment: Potentiation of colistin-induced antibacterial activity against Escherichia coli YD626 harbouring mcr-1 gene assessed as colistin MIC at 50 uM incubated for 16 hrs by broth microdilution method (reference value: 8 ug/ml); format: functional; conditions: YD626, 16 h
Escherichia coli [8] = experiment: Potentiation of colistin-induced antibacterial activity against Escherichia coli YD626 assessed as colistin MIC at 50 uM incubated for 16 hrs by broth microdilution method (reference value: 1 ug/ml); format: functional; conditions: YD626, 16 h
Klebsiella pneumoniae [9] = experiment: Potentiation of colistin-induced antibacterial activity against Klebsiella pneumoniae 2210291 harbouring mcr-1 gene assessed as reduction in colistin MIC at 15 uM incubated for 16 hrs by broth microdilution method; format: functional, organism-based; in short: as §1
[10] = Cytotoxicity against mouse 4T1 cells assessed as reduction in cell viability incubated for 18 hrs by MTT assay; format: cell-based
In short: (§2)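 4T1 mouse mammary tumor cells exposed to compound for 18 h, alone or together with colistin at 1 μg/mL. Medium then aspirated and replaced with 0.5 mg/mL MTT in culture medium for colorimetric viability read-out. CT50 taken as the concentration giving 50% cell viability.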

[11] = Cytotoxicity against mouse 4T1 cells assessed as reduction in cell viability in presence of 1 ug/ml colistin incubated for 18 hrs by MTT assay; format: cell-based; in short: as §2

SMILES	MIC (Acinetobacter baumannii [1]) [µg/mL]	MIC (Klebsiella pneumoniae [2]) [µg/mL]	Activity (Acinetobacter baumannii [3])	Activity (Escherichia coli [4])	MIC (Klebsiella pneumoniae [5]) [µg/mL]	MIC (Acinetobacter baumannii [6]) [µg/mL]	MIC (Escherichia coli [7]) [µg/mL]	MIC (Escherichia coli [8]) [µg/mL]	Activity (Klebsiella pneumoniae [9])	CC50 at 18 h [10] [µM]	CC50 at 18 h [11] [µM]
O=C(NCCc1c[nH]c2ccccc12)Nc1cc(Cl)c(Br)c(Cl)c1	1	1	Active	Active	0.5	0.5	1	0.125	Active	–	–
O=C(NCCc1c[nH]c2ccc(Br)cc12)Nc1cc(C(F)(F)F)cc(C(F)(F)F)c1	2	2	–	–	0.5	0.25	4	0.0313	–	–	–
O=C(NCCc1c[nH]c2ccc(Br)cc12)c1ccc(Cl)c(Cl)c1	1	1	–	–	0.5	0.5	2	0.25	–	–	–
O=C(Nc1cc(Br)cc(Br)c1)Nc1ccc2[nH]ccc2c1	16	16	–	–	1	1	8	1	–	–	–
O=C(Nc1cc(Br)cc(Br)c1)Nc1ccc2cc[nH]c2c1	16	16	–	–	1	2	8	1	–	–	–
O=C(NCCc1c[nH]c2ccc(Br)cc12)c1cc(Br)cc(Br)c1	4	4	–	–	0.5	1	4	0.5	–	–	–
O=C(Nc1cc(Cl)c(Br)c(Cl)c1)Nc1ccc2cc[nH]c2c1	16	16	–	–	1	2	8	1	–	–	–
CC(C)n1cc(-c2cccc(NC(=O)Nc3cc(Cl)c(Br)c(Cl)c3)c2)nc1N	–	–	–	–	–	–	–	–	–	23.2	15.6
O=C(Nc1cc(Cl)c(Br)c(Cl)c1)Nc1ccc2[nH]ccc2c1	8	16	–	–	1	1	8	0.5	–	–	–
O=C(NCc1c[nH]c2ccccc12)Nc1cc(Br)cc(Br)c1	8	16	–	–	0.5	1	4	0.25	–	–	–
O=C(NCc1c[nH]c2ccccc12)Nc1cc(C(F)(F)F)cc(C(F)(F)F)c1	1	1	–	–	0.125	0.125	1	0.0313	–	–	–
O=C(Nc1ccc(Cl)c(Cl)c1)Nc1ccc2cc[nH]c2c1	16	16	–	–	1	2	8	1	–	–	–
O=C(NCCc1c[nH]c2ccccc12)Nc1ccc(Cl)c(Cl)c1	0.5	0.5	–	–	0.25	0.5	1	0.125	–	117	105
O=C(Nc1ccc(Cl)c(Cl)c1)Nc1ccc2[nH]ccc2c1	16	16	–	–	1	2	8	0.5	–	–	–
O=C(NCCc1c[nH]c2ccc(Br)cc12)c1cc(C(F)(F)F)cc(C(F)(F)F)c1	8	8	–	–	0.25	0.5	4	0.0625	–	–	–
O=C(NCCc1c[nH]c2ccccc12)Nc1cc(C(F)(F)F)cc(C(F)(F)F)c1	0.5	1	Active	Active	0.25	0.125	1	0.0313	Active	60.5	61.8
CCCCc1ccc(NC(=O)NCc2c[nH]c3ccccc23)cc1	16	16	–	–	0.5	2	8	1	–	–	–
CCCCc1ccc(NC(=O)Nc2ccc3[nH]ccc3c2)cc1	16	16	–	–	0.5	1	8	0.5	–	–	–
O=C(NCCc1c[nH]c2ccccc12)c1ccc(Cl)c(Cl)c1	2	2	–	–	0.5	1	2	0.5	–	–	–
O=C(NCCc1c[nH]c2ccc(Br)cc12)Nc1cc(Br)cc(Br)c1	2	2	–	–	0.5	0.5	2	0.25	–	–	–
O=C(NCCc1c[nH]c2ccccc12)c1cc(Br)cc(Br)c1	4	4	–	–	0.5	1	4	0.25	–	–	–
O=C(NCCc1c[nH]c2ccccc12)c1cc(C(F)(F)F)cc(C(F)(F)F)c1	8	16	–	–	0.25	0.25	4	0.0625	–	–	–
O=C(Nc1cc(C(F)(F)F)cc(C(F)(F)F)c1)Nc1ccc2cc[nH]c2c1	8	16	–	–	1	1	4	0.5	–	–	–
CCCCc1ccc(NC(=O)Nc2ccc3cc[nH]c3c2)cc1	8	16	–	–	1	2	8	0.5	–	–	–
CCCCc1ccc(C(=O)NCCc2c[nH]c3ccccc23)cc1	4	8	–	–	0.125	0.25	4	0.0625	–	–	–
O=C(Nc1cc(C(F)(F)F)cc(C(F)(F)F)c1)Nc1ccc2[nH]ccc2c1	8	8	–	–	0.5	1	4	0.5	–	–	–
O=C(NCc1c[nH]c2ccccc12)Nc1cc(Cl)c(Br)c(Cl)c1	8	8	–	–	0.5	1	8	0.25	–	–	–
CCCCc1ccc(C(=O)NCCc2c[nH]c3ccc(Br)cc23)cc1	4	4	–	–	0.25	0.5	4	0.125	–	–	–
CCCCc1ccc(NC(=O)NCCc2c[nH]c3ccccc23)cc1	16	16	–	–	1	2	8	1	–	–	–
O=C(NCc1c[nH]c2ccccc12)Nc1ccc(Cl)c(Cl)c1	16	16	–	–	0.5	2	4	0.5	–	–	–
